The results in this text go back to ChEMBL document CHEMBL3091321, “Design, synthesis and cytotoxicity of novel 3'-N-alkoxycarbonyl docetaxel analogs” (Bioorg Med Chem Lett, 2013).

The term pIC50 denotes the IC50 on a negative log10 scale, so that one unit is a factor of ten.

pIC50: −log10 of the molar value.

The subject of assay [1] is A549. Briefly: Cytotoxicity against human A549 cells after 48 hrs by MTT assay. The note with it: A549, 48 h. The assay is classed as functional, cell-based. In a few lines: (§1)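 Cells were exposed to drug for 48 h at seven ten-fold dilutions down to 0.1 nM. MTT in RPMI-1640 was then added for a further 4 h at 37 °C. Formazan was dissolved in DMSO and absorbance read at 570 nm after 5 min. Each run was done in triplicate. IC₅₀ is given as mean ± SD of three independent experiments.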

Assay [2] relates to SK-OV-3. Description: Cytotoxicity against human SKOV3 cells after 48 hrs by MTT assay. The assay is classed as functional, cell-based. The note with it: SK-OV-3, 48 h. In a few lines: as §1
On the technique in general: Formazan colour is commonly taken as a measure of viable cells.

Assay [3] concerns A549. Briefly: Ratio of taxol IC50 to compound IC50 for human A549 cells. The assay is classed as functional.
Assay [4] deals with A549. Briefly: Ratio of docetaxel IC50 to compound IC50 for human A549 cells. It is filed as functional.

Regarding `CC(=O)O[C@@]12CO[C@@H]1C[C@H](O)[C@@]1(C)C(=O)[C@H](O)C3=C(C)[C@@H](OC(=O)[C@H](O)[C@@H](NC(=O)O[C@H](C)C(C)C)c4ccccc4)C[C@@](O)([C@@H](OC(=O)c4ccccc4)[C@H]21)C3(C)C`, the negative logarithm of the IC50 (pIC50) in assay [1] is 7.46; in assay [2], 7.89.

Take `CC(=O)O[C@@]12CO[C@@H]1C[C@H](O)[C@@]1(C)C(=O)[C@H](O)C3=C(C)[C@@H](OC(=O)[C@H](O)[C@@H](NC(=O)O[C@@H](C)C(C)C)c4ccccc4)C[C@@](O)([C@@H](OC(=O)c4ccccc4)[C@H]21)C3(C)C`: the negative logarithm of the IC50 (pIC50) is 7.22 in assay [1] and 7.77 in assay [2].

Consider `CC[C@@H](C)OC(=O)N[C@@H](c1ccccc1)[C@@H](O)C(=O)O[C@H]1C[C@@]2(O)[C@@H](OC(=O)c3ccccc3)[C@@H]3[C@]4(OC(C)=O)CO[C@@H]4C[C@H](O)[C@@]3(C)C(=O)[C@H](O)C(=C1C)C2(C)C`, for which the pIC50 in assay [1] was 7.74; in assay [2], 7.89.

Turning to `CC[C@H](C)OC(=O)N[C@@H](c1ccccc1)[C@@H](O)C(=O)O[C@H]1C[C@@]2(O)[C@@H](OC(=O)c3ccccc3)[C@@H]3[C@]4(OC(C)=O)CO[C@@H]4C[C@H](O)[C@@]3(C)C(=O)[C@H](O)C(=C1C)C2(C)C`, the values for the pIC50 in assay [1] and in assay [2] were 7.40 and 7.57, respectively.

Consider `CCC(C)(C)OC(=O)N[C@@H](c1ccccc1)[C@@H](O)C(=O)O[C@H]1C[C@@]2(O)[C@@H](OC(=O)c3ccccc3)[C@@H]3[C@]4(OC(C)=O)CO[C@@H]4C[C@H](O)[C@@]3(C)C(=O)[C@H](O)C(=C1C)C2(C)C`, for which the results for the pIC50 in assay [1] and in assay [2] were 7.89 and 8.23, respectively. For the same compound, the “Ratio IC50” value in assay [3] and in assay [4] was >65 in each case.

For `CCCC(C)(C)OC(=O)N[C@@H](c1ccccc1)[C@@H](O)C(=O)O[C@H]1C[C@@]2(O)[C@@H](OC(=O)c3ccccc3)[C@@H]3[C@]4(OC(C)=O)CO[C@@H]4C[C@H](O)[C@@]3(C)C(=O)[C@H](O)C(=C1C)C2(C)C`, the pIC50 is 8.00 in assay [1] and 8.54 in assay [2]. Also, the “Ratio IC50” value in assay [3] and in assay [4] was >65 in each case.

For `CC(=O)O[C@@]12CO[C@@H]1C[C@H](O)[C@@]1(C)C(=O)[C@H](O)C3=C(C)[C@@H](OC(=O)[C@H](O)[C@@H](NC(=O)OC(C)(C)C(C)C)c4ccccc4)C[C@@](O)([C@@H](OC(=O)c4ccccc4)[C@H]21)C3(C)C`, the pIC50 in assay [1] was 7.92; in assay [2] it was 8.57. Further, the “Ratio IC50” value in assay [3] and in assay [4] was >65 each time.

With `CC(=O)O[C@@]12CO[C@@H]1C[C@H](O)[C@@]1(C)C(=O)[C@H](O)C3=C(C)[C@@H](OC(=O)[C@H](O)[C@@H](NC(=O)OC(C)(C)CF)c4ccccc4)C[C@@](O)([C@@H](OC(=O)c4ccccc4)[C@H]21)C3(C)C`, the pIC50 in assay [1] is 6.85.

As to `CC(=O)O[C@@]12CO[C@@H]1C[C@H](O)[C@@]1(C)C(=O)[C@H](O)C3=C(C)[C@@H](OC(=O)[C@H](O)[C@@H](NC(=O)OC(C)C(C)C)c4ccccc4)C[C@@](O)([C@@H](OC(=O)c4ccccc4)[C@H]21)C3(C)C` (mixture of isomers), the pIC50 in assay [1] was 7.33; in assay [2] it was 7.80.

Consider `CCC(C)OC(=O)N[C@@H](c1ccccc1)[C@@H](O)C(=O)O[C@H]1C[C@@]2(O)[C@@H](OC(=O)c3ccccc3)[C@@H]3[C@]4(OC(C)=O)CO[C@@H]4C[C@H](O)[C@@]3(C)C(=O)[C@H](O)C(=C1C)C2(C)C` (mixture of isomers), for which the figures for the negative logarithm of the IC50 (pIC50) in assay [1] and in assay [2] were 7.52 and 7.66, respectively.

On to `CC(=O)O[C@@]12CO[C@@H]1C[C@H](O)[C@@]1(C)C(=O)[C@H](O)C3=C(C)[C@@H](OC(=O)[C@H](O)[C@@H](NC(=O)OC(C)(C)C)c4ccccc4)C[C@@](O)([C@@H](OC(=O)c4ccccc4)[C@H]21)C3(C)C` [DOCETAXEL], for which the values for the pIC50 in assay [1] and in assay [2] were 6.07 and 8.30, respectively.

On to `CC(=O)O[C@H]1C(=O)[C@@]2(C)[C@H]([C@H](OC(=O)c3ccccc3)[C@]3(O)C[C@H](OC(=O)[C@H](O)[C@@H](NC(=O)c4ccccc4)c4ccccc4)C(C)=C1C3(C)C)[C@]1(OC(C)=O)CO[C@@H]1C[C@@H]2O` [PACLITAXEL], for which the figures for the negative-log IC50 (pIC50) in assay [1] and in assay [2] were 6.03 and 7.46, respectively.
